The list is not random: actives were taken first. Their share in the collection is about 4.8%.
T cruzi inh – blocks replication of Trypanosoma cruzi | AID 1885 | actives 1.4% (n = 300,000) | T. cruzi beta-gal in NIH3T3, luminescence, 90 h | inhibition, % (no concentration beside the values);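 active = mean inhibition across valid replicates above about 55%, limit read from the data; inconclusive = mean below that limit but half or more replicates reach it; inactive = mean below it, under half of replicates reach it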;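 also: signal also drops with host cell toxicity which is not excluded here; higher percent means less beta-gal luminescence so fewer parasites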
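Material: NIH/3T3 host cells with β-galactosidase reporter T. cruzi; Input: 5,000 host fibroblasts per well; Medium: DMEM, 2% fetal bovine serum; Compound: 50 nL DMSO compound solution per well; Schedule: 3 h host attachment, then at least 90 h co-culture; Detection: luminescent β-galactosidase signal after 60 min lysis.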
WT yeast gro inh – growth inhibition of WT yeast, mitochondrial fusion screen. inhibition, % at 10 µM. mitochondrial fusion phenotypic screen, WT strain. actives 2.1% (n = 190,000). AID 1362; in the data active = inhibition above about 58%; tested in S. cerevisiae
Beta apoptosis – blocks beta cell apoptosis; INS-1E cytokine-induced death, ATP luminescence, 48 h; percent of positive-control rescue, neutral wells zero; protection from apoptosis, % (concentration not given with the values); actives 0.8% (n = 300,000); AID 435005;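 active = Every replicate reaches about 75%, or at least half do and their mean reaches it too, limit read from the data; inconclusive = At least half of replicates reach the limit but their mean does not; inactive = Under half of replicates reach the limit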;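 also: higher means more ATP so stronger rescue from cytokine killing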
CSC inhib – blocks cancer stem cells | cancer stem cell-like cells viability, luminescence | inhibition, % at 7.5 µM | actives 1.1% (n = 300,000); in the data active = inhibition above about 75%; inconclusive = no clear call, values can overlap the other calls; tested in HMLE shEcad cells
Efflux pump mplx – inhibitors of Candida antifungal efflux pumps expressed in yeast; S. cerevisiae Candida pump triplex, Nile Red efflux; inhibition, % at 10 µM; actives 0.44% (n = 330,000); AID 485275;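 active = plate passing quality check with inhibition over a set limit, or well fluorescence over plate mean plus 4 SD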;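 also: Nile Red retained in pooled yeast measured as flow cytometry median fluorescence; higher means more Nile Red kept so more efflux inhibition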
Mot1-301 SUMO – inhibitors of SUMOylation pathway: yeast Mot1-301 growth rescue; S. cerevisiae Mot1-301 growth rescue, ATP luminescence, 38.5C; percent above DMSO median, 100 means doubled; growth rescue, % at 18.8 µM; actives 1% (n = 320,000); AID 2716;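 active = every valid replicate shows activation above 250% relative to neutral control wells; inactive = the rest, any valid replicate at or below 250%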
Each line names hits and unclear results; the compound was inactive in the other large screens.

CCCCN(CC)S(=O)(=O)N1CCC(C(=O)NCc2ccc(F)cc2)CC1	none
O=C(NNC(=O)c1ccc(Cl)nc1)c1ccncc1	none (no result: T cruzi inh, WT yeast gro inh, CSC inhib)
CCOC(=O)c1sc(NC(=O)c2c(CC)noc2C)nc1C	none (no result: T cruzi inh, WT yeast gro inh, CSC inhib)
CCOC(=O)C1=C(C)N=C2c3ccccc3C(=O)C2C1c1ccc(Cl)cc1 (stereo unspecified)	T cruzi inh 60.7
CC(=O)C[C@@H](O)CC(=O)[C@@H]1OC(=O)[C@H](C)C/C=C\Cc2ccccc21	none (no result: T cruzi inh, WT yeast gro inh, CSC inhib)
CC(C)(C)c1ccc(-n2ncc3c2CCCC3NC(=O)C2(C(N)=O)CC2)cc1 (stereo unspecified)	Beta apoptosis 78.3 (no result: WT yeast gro inh)
CCOc1cc(N2CCOCC2)c(OCC)cc1NC(=O)c1ccc(-n2ccnc2)c([N+](=O)[O-])c1	none (no result: WT yeast gro inh)
CC1CCCN(CCCNC(=O)c2cc3c(Cl)nc4ccccc4c3s2)C1 (stereo unspecified)	T cruzi inh 77, CSC inhib 85
COc1cc(-c2ccc3oc(-c4cccc(C)c4)c(C#CC4(O)CCCCC4)c3c2)cc(OC)c1OC	CSC inhib 80.6 (no result: T cruzi inh, WT yeast gro inh)
COc1ccc(CNCC(O)COc2ccc(C(C)(C)c3ccccc3)cc2)cc1 (stereo unspecified)	CSC inhib 109 (no result: WT yeast gro inh)
CCOc1ccccc1N(C)C(=O)c1cc2c(=O)n(CC)c3ccccc3c2s1	T cruzi inh 61.6 (no result: WT yeast gro inh)
CC(C)(C)[C@H]1COC(=O)[C@H](NC(=O)OCC2c3ccccc3-c3ccccc32)C/C=C\C[C@@H](CC(=O)N(CCO)Cc2ccccc2)C(=O)N1	none (no result: T cruzi inh, WT yeast gro inh, CSC inhib)
S=C(NCCCc1ccccc1)Nc1ccc(Cl)cc1	WT yeast gro inh 72.4
CC(=O)NCCc1csc(-c2ccccc2)n1	none
CN1CCc2nc(NC(=O)COc3ccc4ccccc4c3)sc2C1	none
NC(=S)N/N=C\c1c2ccccc2cc2ccccc12	none (no result: T cruzi inh)
O=S(=O)(Cc1ccccc1)N1CCc2ccccc21	Efflux pump mplx 2.7
CCCc1cc(=O)[nH]c(SCC(=O)NC(=O)NC2CCCC2)n1	none (no result: T cruzi inh, WT yeast gro inh, CSC inhib)
C=C(C)CNC(=S)NNC(=O)CCn1c2ccc(Cl)cc2c2cc(Cl)ccc21	CSC inhib 102.2
COc1ccc(NC(=O)CC(Cc2ccccc2)C(=O)O)cc1 (stereo unspecified)	Mot1-301 SUMO 282
COc1ccccc1C(=O)N1CCN(S(=O)(=O)Cc2ccccc2)CC1	none
Cc1[nH]n(C)c(=O)c1C(=O)c1c(-c2ccccc2Cl)noc1C	none (no result: WT yeast gro inh)
Cc1ccc(NC(=S)Nc2ccc(C(C)C)cc2)cc1S(=O)(=O)N1CCCCCC1	WT yeast gro inh 66, CSC inhib 75
COC1=C(Nc2ccccc2OC)C(=O)c2ccccc2C1=O	Beta apoptosis 83 (no result: WT yeast gro inh)
COc1ccc(NCC(=O)n2c(C)c(C)c3ccccc32)cc1OC	none (no result: WT yeast gro inh)
Cc1cccc(C)c1NC(=O)CN(C)C(=O)CN1C(=O)NC2(CCCC2)C1=O	none (no result: WT yeast gro inh)
CCOC(=O)c1cc(-c2ccccc2)sc1NC(=O)C(C)OC(=O)c1cccnc1OCC (stereo unspecified)	none (no result: CSC inhib)
Cn1c2ccccc2c(=O)c2c(=O)n(Cc3ccco3)c(-c3ccc(Cl)cc3Cl)nc21	T cruzi inh 64 (no result: WT yeast gro inh)
CCN1C(Nc2ccccc2)=NC[C@@H]1Cc1ccccc1	none (no result: WT yeast gro inh)
Cc1ccc(S(=O)(=O)N(C)C)cc1NC(=S)N1CCCCC1CO (stereo unspecified)	none
C#CCn1c(=NC(=O)c2ccc(S(=O)(=O)N3CCc4ccccc4C3)cc2)sc2cc(S(N)(=O)=O)ccc21	Beta apoptosis 103.8 (no result: CSC inhib)
COc1ccc(C2=NS(=O)(=O)N(C)C(C(=O)NCc3ccc4c(c3)OCO4)=C2)cc1OC	none (no result: WT yeast gro inh)
Cc1nc(N/C(N)=N/S(=O)(=O)c2ccccc2)nc2ccccc12	none (no result: T cruzi inh, WT yeast gro inh)
Cc1nn(Cc2ccc(C(=O)Nc3ccc(C(=O)OC(C)C)cc3)o2)c(C)c1Cl	T cruzi inh 55.5
CC(NC(=O)CSc1nc(=O)cc(N)n1CCc1ccccc1)c1ccccc1 (stereo unspecified)	WT yeast gro inh 59 (no result: T cruzi inh)
CC(C)NCC(O)COCCOc1ccc(Br)cc1 (stereo unspecified)	T cruzi inh 63.3 (no result: Beta apoptosis)
Cc1cc(F)ccc1S(=O)(=O)N1CCCOC1CNC(=O)C(=O)NC1CC1 (stereo unspecified)	none (no result: WT yeast gro inh)
Cc1nc(NC(=O)CN2CCN(c3cccc(Cl)c3)CC2)sc1C(=O)N(C)C	none (no result: WT yeast gro inh)
O=C(NCc1ccc2c(c1)OCO2)C(=O)NCC1OCCN1S(=O)(=O)c1ccc(Cl)cc1 (stereo unspecified)	none (no result: WT yeast gro inh)
Cc1ccc(NC(=S)N2CCCC(c3nc4ccccc4[nH]3)C2)cc1 (stereo unspecified)	Mot1-301 SUMO 523
Cc1nn(CCC#N)c2nc(-c3ccccc3)cc(C(F)(F)F)c12	none
COc1ccc2ccc3c(c2c1)N=C[C@]1(O3)N(C)c2ccccc2C1(C)C	WT yeast gro inh 74.7
CCc1nc2ccccc2n1Cc1ccc(OC)c(OC)c1	none
O=C1CC(N(CCc2ccccc2)C(=S)Nc2cc(Cl)ccc2Cl)C(=O)N1c1c(Cl)cccc1Cl (stereo unspecified)	CSC inhib 106.7
OC(CNCCc1ccc(C(F)(F)F)cc1)COc1cccc2ccccc12 (stereo unspecified)	T cruzi inh 60.5, CSC inhib 95.7
O=C(NCc1ccc2c(c1)OCO2)c1ccc(COc2cccc(Cl)c2)o1	WT yeast gro inh 69
CC1=NOC2(C1)N(C)c1ccccc1C2(C)C (stereo unspecified)	none
Cc1ccc(C)c(NC(=O)c2cc[n+](C)cc2)c1	none (no result: WT yeast gro inh)
COc1ccc(NC(=O)CN2CCC(n3c(C)nc4cc(F)ccc43)CC2)c(OC)c1	none
COC(=O)c1ccc(C(=O)NC2CCCc3c2cnn3-c2cc(F)cc(F)c2)nc1 (stereo unspecified)	none (no result: WT yeast gro inh)
CC(c1cccs1)N(Cc1ccco1)C(=S)Nc1ccccc1Cl (stereo unspecified)	WT yeast gro inh 63
CC(=O)Nc1ccc(NC(=O)CN(c2ccc(C34CC5CC(CC(C5)C3)C4)cc2)S(C)(=O)=O)cc1	none
CC1Oc2ccccc2N(CC(=O)NCCN2CCOCC2)C1=O (stereo unspecified)	none (no result: WT yeast gro inh)
Cc1ccc(CNC(=O)C2CCN(c3nnc(N4CCCC4=O)s3)CC2)cc1	none (no result: WT yeast gro inh)
Cc1cccc(/C=C2/Sc3ccc(C(=O)NCCN4CCCC4)cc3NC2=O)c1	none (no result: WT yeast gro inh)
COc1ccc(COc2cc(-c3cccc(OC)c3)nc3ccc(NC(=O)c4ccc(N(C)C)cc4)cc23)cc1	CSC inhib 80 (no result: Efflux pump mplx)
Cc1ccc(N(CCC(=O)N2CCOCC2)S(=O)(=O)c2ccccc2)cc1	none (no result: T cruzi inh, WT yeast gro inh)
CC(C)(C)n1nnnc1C(c1cccnc1)N(Cc1ccccc1)Cc1cccs1 (stereo unspecified)	WT yeast gro inh 81
CCOC(=O)COc1ccc(Br)cc1C1NC(=O)NC(C)=C1C(=O)NCc1ccccc1 (stereo unspecified)	none
CC(=O)NC(c1cccs1)c1cc([N+](=O)[O-])c2cccnc2c1O (stereo unspecified)	Beta apoptosis 90, CSC inhib 99
C/C(=N\NC(=O)c1cc2ccccc2cc1O)c1ccccn1	Beta apoptosis 99 (no result: WT yeast gro inh)
COc1ccc(-c2cc3cc4c(cc3cn2)OCO4)cc1	none (no result: T cruzi inh, WT yeast gro inh)
CCc1cc(C(=O)COc2ccccc2F)c(O)cc1O	none
CC1(C(=O)OCC(=O)N2c3ccccc3Sc3ccccc32)CC1(Cl)Cl (stereo unspecified)	Beta apoptosis 89
CCC(=O)Nc1nn(CC(C)C)c2nc3ccc(C)cc3cc12	none (no result: WT yeast gro inh)

Screening data (PubChem BioAssay)
